Data reported in ChEMBL document CHEMBL1123990, “The in vitro dental plaque inhibitory properties of a series of N-[1-alkyl-4(1H)-pyridinylidene]alkylamines” (1988).
Values after ≈ are worked out from the molar mass of the structure shown.

How the values were obtained:
Actinomyces viscosus [1] = assay: Chlorohexidine coefficient for Actinomyces viscosus M-100; type: functional
How it was run: (§1)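 Hydroxylapatite-grown plaques were exposed once daily for 2 min to varying concentrations of agent until the organisms were killed. The highest level tested was 0.2% w/v for 5 days. Tests were run in duplicate. PBI is the concentration (mM) × duration (min) × frequency (days) needed for plaque kill. CC is the chlorhexidine PBI divided by the test-agent PBI.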

Actinomyces viscosus [2] = assay: Plaque bactericidal index against Actinomyces viscosus M-100 measured as chlorohexidine coefficient; type: functional; how it was run: as §1
Streptococcus sobrinus [3] = assay: Minimal bactericidal concentration against Streptococcus sobrinus 6715-13; type: functional
How it was run: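 Plaques were grown on standardized ceramic hydroxylapatite plates and immersed once in agent for 30 min. They were rinsed with sterile distilled water, moved to fresh broth and incubated anaerobically at 37 °C. Kill meant no further culture acid production, no turbidity change, and no growth when 48-h post-treatment plaque samples were subcultured. Tests were run in duplicate.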

Streptococcus sobrinus [4] = assay: Plaque bactericidal index against Streptococcus sobrinus 6715-13 measured as chlorohexidine coefficient; type: functional; how it was run: as §1
Streptococcus sobrinus [5] = assay: Chlorohexidine coefficient for Streptococcus sobrinus 6715-13; type: functional; how it was run: as §1
Actinomyces viscosus [6] = assay: Plaque bactericidal index against Actinomyces viscosus M-100 measured as chlorohexidine coefficient; d=Not bactericidal at highest concentration tested (0.2% w/v, 2min, 5 days); type: functional, organism-based; how it was run: as §1
Streptococcus sobrinus [7] = assay: Plaque bactericidal index against Streptococcus sobrinus 6715-13 measured as chlorohexidine coefficient; d=Not bactericidal at highest concentration tested (0.2% w/v, 2min, 5 days); type: functional, organism-based; how it was run: as §1
Actinomyces viscosus [8] = assay: Chlorohexidine coefficient for Actinomyces viscosus 8A06; type: functional; how it was run: as §1
Actinomyces viscosus [9] = assay: Chlorohexidine coefficient for Actinomyces viscosus M-626; type: functional; how it was run: as §1
Actinomyces viscosus [10] = assay: Chlorohexidine coefficient for Actinomyces viscosus T14V; type: functional; how it was run: as §1
Actinomyces viscosus [11] = assay: Plaque bactericidal index against Actinomyces viscosus 8A06; type: functional; how it was run: as §1
Actinomyces viscosus [12] = assay: Plaque bactericidal index against Actinomyces viscosus M-100; type: functional; how it was run: as §1
Actinomyces viscosus [13] = assay: Plaque bactericidal index against Actinomyces viscosus 626; type: functional; how it was run: as §1
Actinomyces naeslundii [14] = assay: Chlorohexidine coefficient for Actinomyces naeslundii 631; type: functional; how it was run: as §1
Actinomyces naeslundii [15] = assay: Chlorohexidine coefficient for Actinomyces naeslundii B74; type: functional; how it was run: as §1
Actinomyces naeslundii [16] = assay: Chlorohexidine coefficient for Actinomyces naeslundii N/3; type: functional; how it was run: as §1
Actinomyces naeslundii [17] = assay: Chlorohexidine coefficient for Actinomyces naeslundii N/9; type: functional; how it was run: as §1
Actinomyces naeslundii [18] = assay: Plaque bactericidal index against Actinomyces naeslundii 631; type: functional; how it was run: as §1
Actinomyces naeslundii [19] = assay: Plaque bactericidal index against Actinomyces naeslundii N/9; type: functional; how it was run: as §1
Actinomyces naeslundii [20] = assay: Plaque bactericidal index against Actinomyces naeslundii B74; type: functional; how it was run: as §1
Streptococcus sanguinis [21] = assay: Chlorohexidine coefficient for Streptococcus sanguis ATCC 10558; type: functional; how it was run: as §1
Streptococcus mitis [22] = assay: Chlorohexidine coefficient for Streptococcus mitis 176-A1; type: functional; how it was run: as §1
Streptococcus mitis [23] = assay: Chlorohexidine coefficient for Streptococcus mitis 90557; type: functional; how it was run: as §1
Streptococcus mitis [24] = assay: Plaque bactericidal index against Streptococcus mitis 176-A1; type: functional; how it was run: as §1
Streptococcus mitis [25] = assay: Plaque bactericidal index against Streptococcus mitis 90557; type: functional; how it was run: as §1
Streptococcus sanguinis [26] = assay: Chlorohexidine coefficient for Streptococcus sanguis H7P; type: functional
How it was run: (§2)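 Plaques were grown on standardized ceramic hydroxylapatite plates and treated once daily for 2 min with varying concentrations until kill. They were then rinsed in sterile water and incubated in fresh broth at 37 °C anaerobically. Kill meant no acid production, no turbidity change, and no regrowth of 48-h post-treatment subcultures. Tests were run in duplicate. PBI = concn (mM) × min × days to kill; CC = chlorhexidine PBI ÷ test PBI.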

Streptococcus sanguinis [27] = assay: Plaque bactericidal index against Streptococcus sanguis ATCC 10558; type: functional; how it was run: as §1
Streptococcus sanguinis [28] = assay: Plaque bactericidal index against Streptococcus sanguis H7P; type: functional; how it was run: as §2
Streptococcus sobrinus [29] = assay: Chlorohexidine coefficient for Streptococcus sobrinus SL-1; type: functional; how it was run: as §1
Streptococcus sobrinus [30] = assay: Plaque bactericidal index against Streptococcus sobrinus 6715-13; type: functional; how it was run: as §1
Streptococcus sobrinus [31] = assay: Plaque bactericidal index against Streptococcus sobrinus SL-1; type: functional; how it was run: as §1
Streptococcus mutans [32] = assay: Chlorohexidine coefficient for Streptococcus mutans FA-1; type: functional; how it was run: as §1
Streptococcus mutans [33] = assay: Chlorohexidine coefficient for Streptococcus mutans GR-5; type: functional; how it was run: as §1
Streptococcus mutans [34] = assay: Chlorohexidine coefficient for Streptococcus mutans IB1600; type: functional; how it was run: as §1
Streptococcus mutans [35] = assay: Chlorohexidine coefficient for Streptococcus mutans OMZ-61; type: functional; how it was run: as §1
Streptococcus mutans [36] = assay: Plaque bactericidal index against Streptococcus mutans FA-1; type: functional; how it was run: as §1
Streptococcus mutans [37] = assay: Plaque bactericidal index against Streptococcus mutans GR-5; type: functional; how it was run: as §1
Streptococcus mutans [38] = assay: Plaque bactericidal index against Streptococcus mutans IB1600; type: functional; how it was run: as §1
Streptococcus mutans [39] = assay: Plaque bactericidal index against Streptococcus mutans OMZ-61; type: functional; how it was run: as §2
Actinomyces naeslundii [40] = assay: Plaque bactericidal index against Actinomyces naeslundii N/3; type: functional; how it was run: as §1

`Br.CCCCCCCCCN=c1ccn(CCCCCCC)cc1` was tested, and the CC (Actinomyces viscosus [1]) was 1.9, the PBI (Actinomyces viscosus [2]) was 10 and the MBC (Streptococcus sobrinus [3]) was 1250 µM. For the same compound, the PBI (Streptococcus sobrinus [4]) was 10 and the CC (Streptococcus sobrinus [5]) was 2.5.

Work on `Br.CCCCCCCN=c1ccn(CCCCCCC)cc1` yielded a CC (Actinomyces viscosus [1]) of 4, a PBI (Actinomyces viscosus [2]) of 5.4 and an MBC (Streptococcus sobrinus [3]) of 1350 µM. For the same compound, the PBI (Streptococcus sobrinus [4]) was 8 and the CC (Streptococcus sobrinus [5]) was 3.2.

Work on `Br.CCCCCCCCn1ccc(=NCC(CC)CCCC)cc1` (configuration not stated) yielded a CC (Actinomyces viscosus [1]) of 1.9, a PBI (Actinomyces viscosus [2]) of 10 and an MBC (Streptococcus sobrinus [3]) of 1250 µM. For the same compound, the PBI (Streptococcus sobrinus [4]) was 10 and the CC (Streptococcus sobrinus [5]) was 2.5.

`CCCCCCCCCCCCN=c1ccn(Cc2ccccc2)cc1.Cl` was tested, and the CC (Actinomyces viscosus [1]) was 1.9, the PBI (Actinomyces viscosus [2]) was 10.3 and the MBC (Streptococcus sobrinus [3]) was 1290 µM. It also gave a PBI (Streptococcus sobrinus [4]) of 15.4 and a CC (Streptococcus sobrinus [5]) of 1.7.

`CCCCCCCCN=c1ccn(CCCCCCCCCCn2ccc(=NCCCCCCCC)cc2)cc1` [OCTENIDINE] showed a CC (Actinomyces viscosus [1]) of 1, a PBI (Actinomyces viscosus [2]) of 19.2 and an MBC (Streptococcus sobrinus [3]) of 3200 µM (≈ 1760 µg/mL). It also gave a PBI (Streptococcus sobrinus [4]) of 25.6 and a CC (Streptococcus sobrinus [5]) of 1.

For `CCCCCCCCCCN=c1ccn(CCCCC)cc1.Cl`, the CC (Actinomyces viscosus [1]) was 3.2, the PBI (Actinomyces viscosus [2]) was 5.9 and the MBC (Streptococcus sobrinus [3]) was 290 µM. For the same compound, the PBI (Streptococcus sobrinus [4]) was 3 and the CC (Streptococcus sobrinus [5]) was 8.5.

With `CCCCCCCCCCCCN=c1ccn(C)cc1.I` the CC (Actinomyces viscosus [1]) was 1, the PBI (Actinomyces viscosus [2]) was 19.2 and the MBC (Streptococcus sobrinus [3]) was 1240 µM. It also gave a PBI (Streptococcus sobrinus [4]) of 12.4 and a CC (Streptococcus sobrinus [5]) of 2.1.

Work on `CCCCCCCN=c1ccn(CCCCCC)cc1.Cl` yielded a CC (Actinomyces viscosus [1]) of 3, a PBI (Actinomyces viscosus [2]) of 6.4 and an MBC (Streptococcus sobrinus [3]) of 1600 µM. For the same compound, the PBI (Streptococcus sobrinus [4]) was 12.8 and the CC (Streptococcus sobrinus [5]) was 2.

For `CCCCCCCCCCCCCCN=c1ccn(Cc2ccccc2)cc1`, the PBI (Actinomyces viscosus [6]) was “Not bactericidal”, the MBC (Streptococcus sobrinus [3]) was 240 µM (≈ 91.3 µg/mL) and the PBI (Streptococcus sobrinus [7]) was “Not bactericidal”.

`CCCCCCCCN=c1ccn(CCCCCCCC)cc1.Cl` [PIRTENIDINE HYDROCHLORIDE] gave a CC (Actinomyces viscosus [8]) of 4.6, a CC (Actinomyces viscosus [1]) of 6.9 and a CC (Actinomyces viscosus [9]) of 13.7. The CC (Actinomyces viscosus [10]) was 13.7, the PBI (Actinomyces viscosus [11]) was 4.2 and the PBI (Actinomyces viscosus [12]) was 2.8. It also gave a PBI (Actinomyces viscosus [2]) of 2.8, a PBI (Actinomyces viscosus [13]) of 1.4 and a CC (Actinomyces naeslundii [14]) of 6.9. The CC (Actinomyces naeslundii [15]) was 13.7, the CC (Actinomyces naeslundii [16]) was 13.7 and the CC (Actinomyces naeslundii [17]) was 13.7. It also gave a PBI (Actinomyces naeslundii [18]) of 2.8, a PBI (Actinomyces naeslundii [19]) of 1.4 and a PBI (Actinomyces naeslundii [20]) of 1.4. It also gave a CC (Streptococcus sanguinis [21]) of 6.4, a CC (Streptococcus mitis [22]) of 1.6 and a CC (Streptococcus mitis [23]) of 6.4. The PBI (Streptococcus mitis [24]) was 20, the PBI (Streptococcus mitis [25]) was 5 and the CC (Streptococcus sanguinis [26]) was 3.2. For the same compound, the PBI (Streptococcus sanguinis [27]) was 5, the PBI (Streptococcus sanguinis [28]) was 10 and the CC (Streptococcus sobrinus [29]) was 9.1. It also gave a PBI (Streptococcus sobrinus [30]) of 2.8, a PBI (Streptococcus sobrinus [31]) of 2.8 and a CC (Streptococcus mutans [32]) of 18.3. For the same compound, the CC (Streptococcus mutans [33]) was 18.3, the CC (Streptococcus mutans [34]) was 18.3 and the CC (Streptococcus mutans [35]) was 18.3. It also gave a PBI (Streptococcus mutans [36]) of 1.4, a PBI (Streptococcus mutans [37]) of 1.4 and a PBI (Streptococcus mutans [38]) of 1.4. For the same compound, the PBI (Streptococcus mutans [39]) was 1.4, the MBC (Streptococcus sobrinus [3]) was 280 µM and the PBI (Streptococcus sobrinus [4]) was 2.8. It also gave a CC (Streptococcus sobrinus [5]) of 9.1 and a PBI (Actinomyces naeslundii [40]) of 1.4.

Work on `Br.CCCCCCCCN=c1ccn(CC(CC)CCCC)cc1` (configuration not stated) yielded a CC (Actinomyces viscosus [1]) of 1.5, a PBI (Actinomyces viscosus [2]) of 12.5 and an MBC (Streptococcus sobrinus [3]) of 1250 µM. For the same compound, the PBI (Streptococcus sobrinus [4]) was 12.5 and the CC (Streptococcus sobrinus [5]) was 2.

`N=C(NCCCCCCNC(=N)NC(=N)Nc1ccc(Cl)cc1)NC(=N)Nc1ccc(Cl)cc1` [CHLORHEXIDINE] was tested, and the PBI (Actinomyces viscosus [2]) was 19.2, the MBC (Streptococcus sobrinus [3]) was 3200 µM (≈ 1620 µg/mL) and the PBI (Streptococcus sobrinus [4]) was 25.6.

In the case of `CCCCCCN=c1ccn(CCCCCC)cc1`, the PBI (Actinomyces viscosus [6]) is reported as “Not bactericidal”, the MBC (Streptococcus sobrinus [3]) is reported as 1580 µM (≈ 415 µg/mL) and the PBI (Streptococcus sobrinus [7]) is reported as “Not bactericidal”.

In the case of `CCCCCCCCCn1ccc(=NCCCCCCCC)cc1.Cl`, the CC (Actinomyces viscosus [1]) is reported as 1.4, the PBI (Actinomyces viscosus [2]) is reported as 13.3 and the MBC (Streptococcus sobrinus [3]) is reported as 1350 µM. It also gave a PBI (Streptococcus sobrinus [4]) of 13.3 and a CC (Streptococcus sobrinus [5]) of 1.9.
